Assay results pooled from the literature.
Lines come from different studies, so protocols differ.
Target: Serine/threonine-protein kinase WNK3 (WNK3, Homo sapiens, UniProt Q9BYP7)

Compound | read-out | technique | tested at | remaining binding [%]
CC1CCCN1c1nccc(-c2cnn3ncccc23)n1 (stereo not shown) | binding | – | 1 µM | 100
COc1ncc2cc3ccccc3nc2c1C#N | cell-free assay | competition with immobilised ligand | 5 µM | 96
Cn1nc(C(F)(F)F)cc1-c1cnc(N2CCc3cc(S(=O)(=O)Nc4c(F)cc(Cl)cc4F)cc(N4CCCC4=O)c32)nc1 | cell-free assay | competition with immobilised ligand | 1 µM | 97
CN(c1nccc(-c2cnn3ncccc23)n1)C1CC1 | binding | – | 1 µM | 100
CNCc1ccccc1-c1csc([C@H](C)Nc2nc(C)nc3cc(OC)c(OC)cc23)c1 | cell-free assay | competition with immobilised ligand | 1 µM | 98
O=C(Nc1c[nH]nc1C(=O)NC1CCNCC1)c1cc(F)cc(F)c1 | binding | competition with immobilised ligand | 1 µM | 100
CN(CCCC(F)(F)F)c1nccc(-c2cnn3ncccc23)n1 | binding | – | 1 µM | 100
CC1=C(C#N)[C@@H](c2ccc3[nH]nc(C)c3c2)C(C#N)=C(c2ccc(Cl)cc2)N1 | cell-free assay | competition with immobilised ligand | 1 µM | 100
Cc1cnn2ncc(-c3ccnc(N(C)C)n3)c2c1 | binding | – | 1 µM | 85
COc1cnc(Nc2cccc(S(N)(=O)=O)c2)nc1N1CCN(c2ccccc2)C(=O)C1 | binding | competition with immobilised ligand | 1 µM | 97
N[C@@H]1CCN(c2nccc(-c3cnn4ncccc34)n2)C1 | binding | – | 1 µM | 98
Cn1cc(Cl)c2c(Oc3c(F)cc(Nc4cc(Cl)nc(N)n4)cc3F)ccnc21 | cell-free assay | competition with immobilised ligand | 0.1 µM | 95
O=C(NCCCN1CCOCC1)c1ccc(Nc2nccc(-c3cc4ccccc4s3)n2)cc1 | binding | competition with immobilised ligand | 1 µM | 100
Nc1ncc2c(n1)-c1c([nH]c3ccc(C#CC4CC4)cc13)CCCC2 | binding | competition with immobilised ligand | 1 µM | 89
O=C(c1ccc(Nc2nccc(-c3cc4ccccc4s3)n2)cc1)N1CCC(N2CCCC2)CC1 | binding | competition with immobilised ligand | 1 µM | 100
CO[C@@H](C)c1c(Nc2ccc([C@H](N(C)C(=O)C3CCS(=O)(=O)CC3)C(F)(F)F)cc2)cnc2cc(Cl)nn12 | cell-free assay | competition with immobilised ligand | 1 µM | 95
O=C(c1ccc(Nc2ncc(Cl)c(-c3cc4ccccc4s3)n2)cc1)N1CCC(N2CCCC2)CC1 | binding | competition with immobilised ligand | 1 µM | 100
COc1ccc2c(c1)O[C@@H](c1ccc(OC)c(OC)c1)C[C@H]2NC(=O)C1(c2ccc3c(c2)OC(F)(F)O3)CC1 | cell-free assay | competition with immobilised ligand | 1 µM | 100
CN(C)c1nccc(-c2cnc3ncccn23)n1 | binding | – | 1 µM | 67
FC(F)(F)Oc1cccc(-c2cnc3ccc(-c4ccncc4)nn23)c1 | binding | competition with immobilised ligand | 5 µM | 77
Cc1c[nH]c2nccc(Oc3c(F)cc(Nc4cc(Cl)nc(N)n4)cc3F)c12 | cell-free assay | competition with immobilised ligand | 0.1 µM | 90
CCN1CCN(Cc2ccc(C(=O)Nc3ccc(C)c(Oc4ccc5c(c4)CC(=O)N5)c3)cc2C(F)(F)F)CC1 | binding | competition with immobilised ligand | 1 µM | 100
